Here are results for 22 compounds from ChEMBL document CHEMBL1135531, “Cardiovascular characterization of [1,4]thiazino[3,4-c][1,2,4]oxadiazol-1-one derivatives: selective myocardial calcium channel modulators” (J Med Chem, 2002).

As usually defined, the EC50 is the concentration needed to bring the measured effect to its halfway point. As a reminder, the inhibition is the drop in the measured response relative to a control, in per cent. Broadly, the EC30 is the concentration needed for an effect of 30%. The low end stands for greater potency, the high end for weaker potency.

The species named for test [1] is Cavia porcellus. Description: Effective drug concentration for negative inotropic activity was determined; Range is from 1.35-2.05 (10e-6 M). The format is functional, organism-based. The essentials:
(§1)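 Left atria from female guinea pigs (300-400 g) in Tyrode PSS, pH 7.4, 95% O2/5% CO2, 35 °C. Driven at 1 Hz with 0.6-0.8 ms pulses at about 50% threshold voltage; isometric force recorded. Cumulative 0.1-100 µM in DMSO (≤0.3% in bath), each added at steady state. EC50 by Probit log concentration-response analysis (n = 6-8), not calculated when maximum effect <50%.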

For test [2], the species on record is Cavia porcellus. Kind of test: Negative chronotropic activity in isolated guinea pig right atrium. The format is functional, Cardiac atrium.
For test [3], the species on record is Cavia porcellus. Description: Percent inhibition of calcium-induced contraction on K+-depolarized guinea-pig aortic strip at 5 x 10 e-5M. Type of test: functional. Conditions: Aorta.
Test [4] is filed under the species Cavia porcellus. Description: Negative inotropic activity in isolated guinea pig left atrium. Type of test: functional, Cardiac atrium.
The species entered for test [5] is Cavia porcellus. Description: Effective drug concentration for negative inotropic activity was determined; Range is from 0.41-0.72 (10e-6 M). Type of test: functional. The method in brief: as §1
Test [6] is filed under the species Cavia porcellus. Kind of test: Effective drug concentration for negative inotropic activity was determined; Range is from 0.55-0.93 (10e-6 M). The format is functional. The essentials:
as §1

Test [7] is filed under the species Cavia porcellus. Kind of test: Effective drug concentration for negative inotropic activity was determined; Range is from 0.43-0.56 (10e-6 M). The format is functional. The method in brief: as §1
For test [8], the species on record is Cavia porcellus. Description: Effective drug concentration for negative inotropic activity was determined; Range is from 1.03-1.45 (10e-6 M). The format is functional. The method in brief:
as §1

The species named for test [9] is Cavia porcellus. Description: Effective drug concentration for negative inotropic activity was determined; Range is from 0.23-0.43 (10e-6 M). Type of test: functional. The method in brief:
as §1

The species named for test [10] is Cavia porcellus. Description: Effective drug concentration for negative inotropic activity was determined; Range is from 1.34-2.19 (10e-6 M). The format is functional, organism-based. The method in brief: as §1
Test [11] is filed under the species Cavia porcellus. Description: Effective drug concentration for negative inotropic activity was determined; Range is from 1.02-1.98 (10e-6 M). Type of test: functional. The method in brief: as §1
Test [12] is filed under the species Cavia porcellus. Kind of test: Effective drug concentration for negative inotropic activity was determined; Range is from 0.65-1.05 (10e-6 M). Type of test: functional. The method in brief: as §1
The species entered for test [13] is Cavia porcellus. Kind of test: Effective drug concentration for negative inotropic activity; Range is from 0.41-0.65 (10e-6 M). Type of test: functional. The essentials:
as §1

The species named for test [14] is Cavia porcellus. Description: Effective drug concentration for negative inotropic activity was determined; Range is from 0.18-0.30 (10e-6 M). Type of test: functional. The essentials:
as §1

The species named for test [15] is Cavia porcellus. Kind of test: Effective drug concentration for negative inotropic activity. The format is functional. The method in brief:
as §1

Test [16] is filed under the species Cavia porcellus. Description: Effective drug concentration for negative inotropic activity was determined; Range is from 2.35-3.10 (10e-6 M). The format is functional. The essentials: as §1
For test [17], the species on record is Cavia porcellus. Kind of test: Effective drug concentration for negative inotropic activity was determined; Range is from 0.46-0.92 (10e-6 M). Type of test: functional. The method in brief:
as §1

The species entered for test [18] is Cavia porcellus. Description: Effective drug concentration for negative inotropic activity was determined; Range is from 1.35-2.23 (10e-6 M). The format is functional, organism-based. The essentials:
as §1

The species entered for test [19] is Cavia porcellus. Description: Effective drug concentration for negative inotropic activity was determined; Range is from 3.67-4.52 (10e-6 M). The format is functional, organism-based. The essentials:
as §1

Test [20] is filed under the species Cavia porcellus. Description: Effective drug concentration for negative inotropic activity was determined; Range is from 0.61-0.85 (10e-6 M). Type of test: functional. The method in brief: as §1
The species named for test [21] is Cavia porcellus. Kind of test: Effective drug concentration for negative inotropic activity was determined; Range is from 1.67-2.83 (10e-6 M). The format is functional, organism-based. The essentials: as §1
The species named for test [22] is Cavia porcellus. Kind of test: Effective drug concentration for negative inotropic activity was determined; Range is from 5.99-7.13 (10e-6 M). Type of test: functional, organism-based. The essentials: as §1
The species named for test [23] is Cavia porcellus. Kind of test: Effective drug concentration for negative inotropic activity was determined; Range is from 0.53-0.64 (10e-6 M). The format is functional. The essentials:
as §1

Test [24] is filed under the species Cavia porcellus. Kind of test: Effective drug concentration for negative inotropic activity was determined; Range is from 0.70-0.85 (10e-6 M). The format is functional.
The species entered for test [25] is Cavia porcellus. Description: Effective drug concentration (EC30) for negative chronotropic activity was determined; Range is from 0.064-0.075 (10e-6 M). The format is functional.

Compound `CC1=CSC(O)(c2ccc([N+](=O)[O-])cc2)c2noc(=O)n21` (centres undefined) returned an EC50 in test [1] of 1650 nM. Further, the values for the Decrease in test [2] and in test [4] were 16% and 73%, respectively. For the same compound, the inhibition at 50 µM in test [3] stood at 19%.
With `COc1ccc(C2(O)SC=C(C)n3c2noc3=O)cc1` (centres undefined), in test [5], a half-maximal effect (EC50) was put at 520 nM. For the same compound, the Decrease in test [2] amounted to 12%; in test [4], 76%. Further, the inhibition at 50 µM in test [3] is 18%.
In [6], `CC1=CSC(O)(c2ccc(C#N)cc2)c2noc(=O)n21` (centres undefined) returned an EC50 of 760 nM. Besides, the Decrease in test [2] came to 30%; in [4] it was 76%. Besides, the inhibition at 50 µM in test [3] was determined as 13%.
For `COc1cccc(C2(O)SC=C(C)n3c2noc3=O)c1` (centres undefined), the EC50 in test [7] came to 490 nM. The results for the Decrease in test [2] and in test [4] were 16% and 86%, respectively. The inhibition at 50 µM in [3] came to 10%.
The compound `CC1=CSC(O)(c2ccc(F)cc2)c2noc(=O)n21` (centres undefined) yielded an EC50 in [8] of 1210 nM. For the same compound, the Decrease came to 10% in test [2] and 74% in test [4]. Further, the inhibition at 50 µM in test [3] is 8%.
As for `CC1=CSC(O)(c2ccc(Br)cc2)c2noc(=O)n21` (centres undefined), a half-maximal effect in test [9] (EC50) was put at 320 nM. Also, the values for the Decrease in test [2] and in test [4] were 18% and 97%, respectively. In addition, the inhibition at 50 µM in test [3] amounted to 12%.
With `CC1=Cn2c(noc2=O)C(O)(c2ccc(Cl)cc2)S1` (centres undefined), in test [10], the EC50 stood at 1720 nM. In addition, the Decrease in test [2] is listed as 11%; in test [4], 71%. In addition, the inhibition at 50 µM in test [3] is 15%.
`CC1=C(C)n2c(noc2=O)C(O)(c2ccc(Cl)cc2)S1` (centres undefined) gave an EC50 in test [11] of 1420 nM. Besides, the figures for the Decrease in test [2] and in [4] were 19% and 70%, respectively. Besides, the inhibition at 50 µM in [3] was determined as 28%.
With `CC1=CSC(O)(c2ccc(Cl)cc2)c2noc(=O)n21` (centres undefined), the EC50 in test [12] amounted to 800 nM. The Decrease in test [2] amounted to 18%; in test [4], 80%. Further, the inhibition at 50 µM in [3] stood at 26%.
Take `O=c1onc2n1-c1ccccc1SC2(O)c1ccc(Cl)cc1` (centres undefined): in [13], it took 520 nM to reach a half-maximal effect (EC50). The Decrease is recorded as 21% in test [2] and 94% in [4]. Further, the inhibition at 50 µM in test [3] amounted to 40%.
`CC1=CSC(O)(c2ccccc2)c2noc(=O)n21` (centres undefined) came in with an EC50 in test [14] of 230 nM. The values for the Decrease in test [2] and in test [4] were 14% and 95%, respectively. In addition, the inhibition at 50 µM in test [3] came out at 4%.
For the compound `CC1=CSC(OCC(C)C)(c2ccc(Cl)cc2)c2noc(=O)n21` (centres undefined), in test [15], a half-maximal effect (EC50) was put at 560 nM. The figures for the Decrease in test [2] and in [4] were 15% and 83%, respectively. In addition, the inhibition at 50 µM in [3] is 37%.
The compound `COC1(c2ccc(Cl)cc2)SC=C(C)n2c1noc2=O` (centres undefined) showed an EC50 in test [15] of 1540 nM. In addition, the Decrease in test [2] stood at 22%; in test [4], 62%. Further, the inhibition at 50 µM in test [3] was determined as 14%.
In the case of `CC1=CSC(O)(c2ccc(-c3ccccc3)cc2)c2noc(=O)n21` (centres undefined), the Decrease was 18% in test [2] and 71% in test [4]. Besides, the inhibition at 50 µM in test [3] amounted to 9%. Also, a half-maximal response in [16] (EC50) required 2650 nM.
In turn, `CC1=CSC(O)(c2cccc(Cl)c2)c2noc(=O)n21` (centres undefined) gave an EC50 in test [17] of 650 nM. The Decrease in test [2] came to 34%; in test [4], 88%. Moreover, the inhibition at 50 µM in test [3] was 17%.
Regarding `CC1=CSC(O)(c2cccc([N+](=O)[O-])c2)c2noc(=O)n21` (centres undefined), the EC50 in [18] worked out at 1760 nM. The Decrease came out at 13% in [2] and 68% in test [4]. For the same compound, the inhibition at 50 µM in test [3] amounted to 19%.
`O=c1onc2n1C=CSC2(O)c1ccc(Cl)cc1` (centres undefined): the EC50 in test [19] was determined as 4070 nM. The figures for the Decrease in [2] and in test [4] were 7% and 78%, respectively. In [3], the inhibition at 50 µM is 10%.
For `CC1=CSC(O)(c2cccc(C)c2)c2noc(=O)n21` (centres undefined), in [20], the EC50 turned out to be 720 nM. Besides, the Decrease stood at 10% in test [2] and 89% in test [4]. For the same compound, the inhibition at 50 µM in [3] came to 12%.
Consider `CC1=CSC(O)(c2cccc(C(F)(F)F)c2)c2noc(=O)n21` (centres undefined), for which the response in test [21] was half-maximal at 2170 nM (EC50). Moreover, the figures for the Decrease in test [2] and in test [4] were 20% and 96%, respectively. Moreover, the inhibition at 50 µM in test [3] is 37%.
Consider `O=c1onc2n1C=CSC2(O)c1ccccc1` (centres undefined), for which the EC50 in test [22] stood at 6580 nM. Also, the Decrease in [2] was found to be 14%; in [4], 74%. The inhibition at 50 µM in test [3] was determined as 11%.
In test [23], `CC1=CSC(O)(c2ccc(C)cc2)c2noc(=O)n21` (centres undefined) had an EC50 of 570 nM. Moreover, the Decrease is given as 13% in [2] and 82% in [4]. In addition, the inhibition at 50 µM in [3] worked out at 5%.
`COc1ccc([C@@H]2Sc3ccccc3N(CCN(C)C)C(=O)[C@@H]2OC(C)=O)cc1` [DILTIAZEM]: in test [24], the EC50 amounted to 790 nM. For the same compound, the Decrease in test [2] worked out at 94%; in test [4], 78%. The same compound had an EC30 in test [25] of 70 nM. The inhibition at 50 µM in test [3] worked out at 88%.
